Here are results for 37 compounds from ChEMBL document CHEMBL1152791, “New poly(ADP-ribose) polymerase-1 inhibitors with antioxidant activity based on 4-carboxamidobenzimidazole-2-ylpyrroline and -tetrahydropyridine nitroxides and their precursors” (J Med Chem, 2009).

Activity calls are given as the source filed them. The calls are words filed in the database; no cut-off is given here.

The subject of one data set is WRL68. Briefly: Inhibition of H2O2-induced cell death in human WRL68 cells after 3 hrs by MTT assay. The data set is classed as functional, cell-based. As to conditions: WRL68, 3 h. The procedure, abridged:
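WRL-68 cells (ATCC) were grown in DMEM with 10% fetal calf serum at 37 °C and 5% CO2, seeded at 2.5 × 10⁴ cells/well and left overnight. They were then exposed to 0.3 mM H2O2 alone or with 0.02–10 µM compound for 3 h, then 0.5% MTT for 3 h. Formazan was dissolved in acidic isopropanol and read at 550 nm. Runs used ≥6 parallels and were repeated 3 times. IC50 is the concentration (µM) halving H2O2-induced death.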
Background: Formazan colour is commonly taken as a measure of viable cells.

Data set [1] in a line: Antioxidant activity assessed as hydroxyl radical scavenging activity by fenton reaction. Format: functional. The procedure, abridged:
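Fenton-type hydroxyl radical generation in 2.5 mL of 20 mM potassium phosphate pH 6.8 with 0.1 mM benzoic acid, 0.1 mM H2O2 and 20 µM Fe2+-EDTA. Hydroxybenzoic acid formation followed by fluorescence (ex 305 nm, em 407 nm). IC50 is the concentration (µM) halving the rate of benzoic acid hydroxylation.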

In data set [2] the target is Poly [ADP-ribose] polymerase 1 (Rattus norvegicus, UniProt P27008). Briefly: (§1) Inhibition of rat liver PARP1 by scintillation counting.
Data set [3] is described as follows: Toxicity in ip dosed C57BL/6 mouse assessed as mortality measured every 24 hrs for 14 days. The data set is classed as organism-based. The conditions noted are these: in vivo. The procedure, abridged:
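C57BL/6 mice, groups of eight, given a single intraperitoneal injection of […]. Animals were watched for respiratory, digestive and neurological changes. Deaths were counted every 24 h for 14 days. Animals were kept under standard conditions with tap water and chow ad libitum.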

The test system of data set [4] is Rattus norvegicus. Briefly: Metabolic stability in Wistar rat assessed as 2-(1-oxyl-2,2,6,6-tetramethyl-1,2,3,6-tetrahydropyridin-4-yl)-1H-benzimidazol-4-carboxylic acid amide radical level in urine at 8 mg/kg, ip after 4 hrs by EPR spectroscopy. Format: ADME, organism-based. Also noted: dose 8 mg/kg, route intraperitoneal. As to conditions: in vivo. The procedure, abridged: (§2)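 Male Wistar rats (290–350 g, n = 3/group) were housed singly in metabolic cages and given a single ip dose of the HCl salt dissolved in 1.0 mL 0.9% NaCl. Urine was collected before dosing and from injection to 4 h. Untreated urine was measured by X-band EPR in 50 µL glass capillaries to give the radical concentration.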

The subject of data set [5] is Rattus norvegicus. The data set can be described thus: Metabolic stability in Wistar rat assessed as 2-(1-oxyl-2,2,6,6-tetramethyl-1,2,3,6-tetrahydropyridin-4-yl)-1H-benzimidazol-4-carboxylic acid amide radical level in urine at 8 mg/kg, ip after 4 hrs by EPR spectroscopy in presence of PbO2. Format: ADME, organism-based. Also noted: dose 8 mg/kg, route intraperitoneal. The conditions noted are these: in vivo. The procedure, abridged:
(§3)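 Male Wistar rats (290–350 g, n = 3/group) were housed singly in metabolic cages and given a single ip dose of the HCl salt in 1.0 mL 0.9% NaCl. For urine collected from 0 to 4 h, 50 mg PbO2 was added per 1 mL, vortexed 1 min and left 10 min. This oxidizes hydroxylamine to nitroxide. A 50 µL portion of supernatant was then measured by X-band EPR.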

The target of data set [6] is Poly [ADP-ribose] polymerase 1 (Rattus norvegicus) (UniProt P27008). The data set is described as §1.
Data set [7] has as its system Rattus norvegicus. Briefly: Metabolic stability in Wistar rat assessed as nitroxide metabolite level in urine at 8 mg/kg, ip after 4 hrs by EPR spectroscopy. The data set is classed as ADME, organism-based. Details: dose 8 mg/kg, route intraperitoneal. The conditions noted are these: in vivo. The procedure, abridged: as §2
The test system of data set [8] is Rattus norvegicus. Briefly: Metabolic stability in Wistar rat assessed as nitroxide metabolite level in urine at 8 mg/kg, ip after 4 hrs by EPR spectroscopy in presence of PbO2. The conditions noted are these: in vivo. The data set is classed as ADME, organism-based. Also noted: dose 8 mg/kg, route intraperitoneal. The procedure, abridged: as §3

Sequence of Poly [ADP-ribose] polymerase 1 (Rattus norvegicus) (P27008 whole entry): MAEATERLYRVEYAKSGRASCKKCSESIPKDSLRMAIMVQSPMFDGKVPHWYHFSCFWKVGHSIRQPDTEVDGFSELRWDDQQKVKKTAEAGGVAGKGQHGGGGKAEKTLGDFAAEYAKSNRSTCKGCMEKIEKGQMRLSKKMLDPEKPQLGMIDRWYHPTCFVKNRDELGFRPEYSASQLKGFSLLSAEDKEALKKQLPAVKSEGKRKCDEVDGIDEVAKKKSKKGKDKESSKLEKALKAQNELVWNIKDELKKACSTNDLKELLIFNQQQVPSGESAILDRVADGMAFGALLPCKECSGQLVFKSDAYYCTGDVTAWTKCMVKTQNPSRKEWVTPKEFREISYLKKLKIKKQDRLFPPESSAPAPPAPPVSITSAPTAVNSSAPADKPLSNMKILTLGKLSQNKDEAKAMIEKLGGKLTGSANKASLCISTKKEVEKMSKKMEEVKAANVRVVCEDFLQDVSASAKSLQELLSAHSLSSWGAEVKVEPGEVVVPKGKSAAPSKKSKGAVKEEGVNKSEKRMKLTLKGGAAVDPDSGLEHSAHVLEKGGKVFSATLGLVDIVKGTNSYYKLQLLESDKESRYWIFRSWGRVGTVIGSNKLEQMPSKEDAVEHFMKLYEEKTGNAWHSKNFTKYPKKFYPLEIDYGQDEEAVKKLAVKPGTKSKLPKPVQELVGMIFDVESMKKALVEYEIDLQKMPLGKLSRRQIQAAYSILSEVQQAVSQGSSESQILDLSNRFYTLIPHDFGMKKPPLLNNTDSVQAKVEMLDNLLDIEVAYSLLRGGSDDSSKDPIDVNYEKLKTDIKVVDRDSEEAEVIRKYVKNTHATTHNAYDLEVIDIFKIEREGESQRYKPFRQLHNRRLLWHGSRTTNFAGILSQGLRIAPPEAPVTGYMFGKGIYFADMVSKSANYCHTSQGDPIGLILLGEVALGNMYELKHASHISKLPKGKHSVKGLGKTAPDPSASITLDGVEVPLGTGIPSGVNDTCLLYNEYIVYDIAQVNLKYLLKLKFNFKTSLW
Sequence of Poly [ADP-ribose] polymerase 1 (P27008 whole entry): as above

On to `COc1cc(-c2nc3c(C(N)=O)cccc3[nH]2)ccc1OCC1=CC(C)(C)NC1(C)C`, for which the 50% inhibitory concentration (IC50) came to 0.101 µM in the data set with WRL68 and 3.8 µM in [1].
Take `CC1(C)c2cc(-c3nc4c(C(N)=O)cccc4[nH]3)sc2C(C)(C)N1O`: the IC50 is 40 µM in the data set with WRL68, 3.4 µM in [2] and 27 µM in data set [1].
For the compound `CC1(C)C(c2ccccc2)=C(c2nc3c(C(N)=O)cccc3[nH]2)C(C)(C)N1O`, the IC50 in the data set on WRL68 turned out to be 0.24 µM; in [2] it was 1.5 µM; in [1], 1.25 µM.
With `CC1(C)NC(C)(C)C(c2nc3c(C(N)=O)cccc3[nH]2)=C1c1ccccc1`, the IC50 with WRL68 amounted to 3.98 µM; in data set [1], 0.38 µM.
For `CC1(C)NC(C)(C)C(c2cccc3c2oc2ccccc23)=C1c1nc2c(C(N)=O)cccc2[nH]1`, the IC50 stood at 0.324 µM with WRL68, 1.8 µM in data set [2] and 5.3 µM in data set [1].
Take `CC1(C)NC(C)(C)c2cc(-c3nc4c(C(N)=O)cccc4[nH]3)ccc21`: the concentration for half-maximal inhibition (IC50) in the data set with WRL68 worked out at 0.19 µM; in [2], 0.45 µM; in [1], 140 µM.
On to `CC1(C)C=C(COc2ccc(-c3nc4c(C(N)=O)cccc4[nH]3)cc2)C(C)(C)N1O`, for which the IC50 worked out at 1.61 µM with WRL68, 0.564 µM in data set [2] and 13.2 µM in data set [1].
The matching figures for `CC1(C)C(Br)=C(c2nc3c(C(N)=O)cccc3[nH]2)C(C)(C)N1O`: 8.21 µM, 0.201 µM and 2.8 µM.
For `CC1(C)C=C(c2ccc(-c3nc4c(C(N)=O)cccc4[nH]3)cc2)C(C)(C)N1`, the figures for the IC50 (with WRL68; in data set [1]) were 0.341 µM and 4.5 µM, respectively.
As to `CC1(C)C(c2nc3c(C(N)=O)cccc3[nH]2)=C(c2cccc3c2oc2ccccc23)C(C)(C)N1O`, the IC50 with WRL68 worked out at 26.8 µM; in data set [2], 1.8 µM; in [1], 5.3 µM.
With `CC1(C)C=C(c2nc3c(C(N)=O)cccc3[nH]2)C(C)(C)N1`, the half-inhibitory concentration (IC50) with WRL68 was 0.62 µM; in data set [1], 2.1 µM. Besides, in [3], the median lethal dose (LD50) at 336 h worked out at 620 mg/kg.
As for `CC1(C)NC(C)(C)c2sc(-c3nc4c(C(N)=O)cccc4[nH]3)cc21`, the IC50 in the data set on WRL68 is 6.92 µM; in data set [1], 10.5 µM.
As for `CN1C(C)(C)C=C(c2nc3c(C(N)=O)cccc3[nH]2)C1(C)C`, the values for the IC50 (in the data set on WRL68; in data set [1]) were 0.095 µM and 73 µM, respectively.
The matching figures for `CC1(C)NC(C)(C)C(c2nc3c(C(N)=O)cccc3[nH]2)=C1Br`: 3.51 µM and 3.4 µM.
For `CC1(C)NC(C)(C)C(c2nc3c(C(N)=O)cccc3[nH]2)=C1c1cccc(C(F)(F)F)c1`, the IC50 in the data set with WRL68 is 32 µM; in [1] it was 13.4 µM.
With `CC1(C)C=C(c2ccc(-c3nc4c(C(N)=O)cccc4[nH]3)cc2)C(C)(C)N1O`, the IC50 was found to be 0.033 µM with WRL68, 0.078 µM in data set [2] and 7.2 µM in data set [1].
On the same counts, the results for `CC1(C)NC(C)(C)c2cc(-c3nc4c(C(N)=O)cccc4[nH]3)ncc21` are 0.08 µM, 0.47 µM and 150 µM.
With `COC(=O)[C@@H]1[C@@H](c2nc3c(C(N)=O)cccc3[nH]2)C(C)(C)N(O)C1(C)C`, the IC50 came to 11.1 µM in the data set with WRL68 and 0.9 µM in [1].
As for `CC1(C)C=C(CSc2nc3c(C(N)=O)cccc3[nH]2)C(C)(C)N1`, the half-inhibitory concentration (IC50) amounted to 3.14 µM in the data set on WRL68, 3 µM in data set [2] and 200 µM in [1].
Consider `CC1(C)C=C(c2nc3c(C(N)=O)cccc3[nH]2)CC(C)(C)N1O`, for which the results for the IC50 (with WRL68; in data set [2]; in data set [1]) were 15.6 µM, 0.026 µM and 9.6 µM, respectively. Besides, the Activity in the data set on Rattus norvegicus [4] is 0.7 nM; with Rattus norvegicus [5], 1.7 nM.
With `CC1(C)C=C(Cn2cnc3c(C(N)=O)cccc32)C(C)(C)N1O`, the IC50 in the data set with WRL68 came to 1.99 µM; in data set [2], 10 µM; in data set [1], 1.8 µM.
For `CC1(C)C=C(c2nc3cc(C(N)=O)ccc3[nH]2)CC(C)(C)N1`, the result in data set [6] was inactive. In data set [1], the IC50 worked out at 45 µM.
For the compound `CC1(C)C=C(COc2ccc(-c3nc4c(C(N)=O)cccc4[nH]3)cc2)C(C)(C)N1`, the IC50 in the data set on WRL68 came out at 1.61 µM; in data set [1], 4.3 µM.
`CC1(C)C=C(c2nc3cc(C(N)=O)ccc3[nH]2)CC(C)(C)N1O`: the IC50 with WRL68 was determined as 28.3 µM; in [1], 170 µM. Besides, the outcome in data set [6] was inactive.
For `COc1cc(-c2nc3c(C(N)=O)cccc3[nH]2)ccc1OCC1=CC(C)(C)N(O)C1(C)C`, the IC50 is 10.1 µM in the data set with WRL68, 0.472 µM in data set [2] and 14.1 µM in data set [1].
As for `CC1(C)C=C(CSc2nc3c(C(N)=O)cccc3[nH]2)CC(C)(C)N1`, the IC50 turned out to be 5.57 µM in the data set with WRL68, 4 µM in [2] and 350 µM in [1].
Consider `CC(=O)N1C(C)(C)C=C(c2nc3c(C(N)=O)cccc3[nH]2)C1(C)C`, for which the IC50 is 3.15 µM in the data set with WRL68 and 81 µM in data set [1].
In the case of `CC1(C)C=C(CSc2nc3c(C(N)=O)cccc3[nH]2)C(C)(C)N1O`, the results for the IC50 (in the data set on WRL68; in data set [2]; in data set [1]) were 20.9 µM, 6 µM and 200 µM, respectively.
As for `CON1C(C)(C)C=C(c2nc3c(C(N)=O)cccc3[nH]2)C1(C)C`, the values for the IC50 (in the data set on WRL68; in data set [1]) were 0.0094 µM and 113 µM, respectively.
As to `CC(C)NC(=O)c1cccc2[nH]c(C3=CC(C)(C)NC3(C)C)nc12`, the IC50 was found to be 56.7 µM in the data set with WRL68, 10 µM in data set [2] and 2.3 µM in data set [1].
As to `COC(=O)[C@@H]1[C@@H](c2nc3c(C(N)=O)cccc3[nH]2)C(C)(C)NC1(C)C`, the figures for the IC50 (in the data set with WRL68; in [2]; in [1]) were 0.33 µM, 0.216 µM and 3.1 µM, respectively.
On the same counts, the results for `CC(C)NC(=O)c1cccc2[nH]c(C3=CC(C)(C)N(O)C3(C)C)nc12` are 3.35 µM, 10 µM and 2.1 µM.
On to `CC1(C)C=C(CSc2nc3c(C(N)=O)cccc3[nH]2)CC(C)(C)N1O`, for which the IC50 in the data set on WRL68 came to 12.7 µM; in [2], 5 µM; in [1], 180 µM.
On to `CC1(C)C=C(c2nc3ccccc3[nH]2)CC(C)(C)N1`, for which the result in [6] was inactive. Further, the IC50 in [1] was determined as 5.5 µM.
Consider `CC1(C)C(c2cccc(C(F)(F)F)c2)=C(c2nc3c(C(N)=O)cccc3[nH]2)C(C)(C)N1O`, for which the IC50 in the data set with WRL68 was determined as 60.9 µM; in [2], 0.149 µM; in [1], 11.2 µM.
In the case of `CC1(C)C=C(c2nc3c(C(N)=O)cccc3[nH]2)CC(C)(C)N1`, the IC50 with WRL68 was determined as 0.098 µM; in data set [1] it was 1.6 µM. Further, the LD50 at 336 h in data set [3] was determined as 740 mg/kg.
As for `CC1(C)C=C(c2nc3c(C(N)=O)cccc3[nH]2)CC(C)(C)N1O.Cl`, the Activity in the data set with Rattus norvegicus [7] amounted to 87 nM; in the data set with Rattus norvegicus [8], 116 nM.

As usually defined, the IC50 is the concentration at which inhibition is half-maximal. The LD50 is the dose expected to kill half of the subjects tested.
